In ChEMBL document CHEMBL2086326, “Biological activity evaluation and structure-activity relationships analysis of ferulic acid and caffeic acid derivatives for anticancer” (Bioorg Med Chem Lett, 2012):

How the values were obtained:
Type in all cases: functional, cell-based
[1] = test system: A549; experiment: Cytotoxicity against human A549 cells after 72 hrs by alamar blue assay; conditions: A549, 72 h
Method in brief: (§1)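 Cells seeded at 800–1000 per well (20–25 cells/µL) and left overnight to attach. Compounds were diluted serially from 10 mM DMSO stocks and tested at 8 final concentrations, 50 to 0.39 µM, in triplicate for 72 h. Vehicle control was 0.5% DMSO. Alamar blue was added to 10% final and fluorescence read after 4 h (ex 530, em 560 nm). Viability was expressed as percent of vehicle, and IC50 taken as 50% kill versus control.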

[2] = test system: NCI-H157; experiment: Cytotoxicity against human NCI-H157 cells after 72 hrs by alamar blue assay; conditions: NCI-H157, 72 h; method in brief: as §1
[3] = test system: NCI-H460; experiment: Cytotoxicity against human H460 cells after 72 hrs by alamar blue assay; conditions: NCI-H460, 72 h; method in brief: as §1
[4] = test system: NCI-H1792; experiment: Cytotoxicity against human NCI-H1792 cells after 72 hrs by alamar blue assay; conditions: NCI-H1792, 72 h; method in brief: as §1
[5] = Cytotoxicity against human H266 cells after 72 hrs by alamar blue assay; conditions: H266, 72 h; method in brief: as §1
[6] = test system: HOP-62; experiment: Cytotoxicity against human HOP62 cells after 72 hrs by alamar blue assay; conditions: HOP-62, 72 h; method in brief: as §1
[7] = test system: NCI-H1299; experiment: Cytotoxicity against human NCI-H1299 cells after 72 hrs by alamar blue assay; conditions: NCI-H1299, 72 h; method in brief: as §1
[8] = Cytotoxicity against human 292G cells after 72 hrs by alamar blue assay; method in brief: as §1
[9] = test system: Calu-1; experiment: Cytotoxicity against human Calu1 cells after 72 hrs by alamar blue assay; conditions: Calu-1, 72 h; method in brief: as §1
[10] = test system: LOX IMVI; experiment: Cytotoxicity against human LOXIMVI cells after 72 hrs by alamar blue assay; method in brief: as §1
[11] = test system: M14; experiment: Cytotoxicity against human M14 cells after 72 hrs by alamar blue assay; conditions: M14, 72 h; method in brief: as §1
[12] = test system: HeLa; experiment: Cytotoxicity against human HeLa cells after 72 hrs by alamar blue assay; method in brief: as §1
[13] = Cytotoxicity against human M4E cells after 72 hrs by alamar blue assay; method in brief: as §1
[14] = Cytotoxicity against human SKBR cells after 72 hrs by alamar blue assay; method in brief: as §1

| SMILES | IC50 [1] [µM] | IC50 [2] [µM] | IC50 [3] [µM] | IC50 [4] [µM] | IC50 [5] [µM] | IC50 [6] [µM] | IC50 [7] [µM] | IC50 [8] [µM] | IC50 [9] [µM] | IC50 [10] [µM] | IC50 [11] [µM] | IC50 [12] [µM] | IC50 [13] [µM] | IC50 [14] [µM] |
| --- | --- | --- | --- | --- | --- | --- | --- | --- | --- | --- | --- | --- | --- | --- |
| COc1cc(/C=C/C(=O)OCCCO[N+](=O)[O-])ccc1OCCCO[N+](=O)[O-] | 15.8 | > 50 | > 50 | > 50 | > 50 | > 50 | > 50 | > 50 | 1.42 | > 50 | > 50 | 3.62 | > 50 | > 50 |
| COc1cc(/C=C/C(=O)Oc2ccc(OCc3c(-c4ccccc4)no[n+]3[O-])cc2)ccc1O | 3.39 | 43.1 | 15.8 | 8.15 | > 50 | 30.4 | 28.5 | 31 | 28.8 | > 50 | > 50 | 12.1 | > 50 | 11 |
| CCCOC(=O)/C=C/c1ccc(O)c(O)c1 | 4.39 | 7.16 | 7.01 | 22.1 | 34.4 | 7.81 | 5.85 | 7.58 | 17.7 | 7.5 | 13.5 | 1.51 | 12.4 | 3.87 |
| CCCOC(=O)/C=C/c1ccc(O)c(OC)c1 | 15.6 | 15.2 | 25.2 | 34.1 | 20.4 | 22.4 | 40.3 | 35.9 | 48.9 | 15.2 | 28.1 | 5.62 | 18.5 | 24.5 |
| COc1cc(/C=C/C(=O)OCCCCCCO[N+](=O)[O-])ccc1O | 37.4 | 32.1 | > 50 | 48.7 | > 50 | > 50 | > 50 | > 50 | > 50 | > 50 | > 50 | 16.3 | > 50 | 15.2 |
| CCOC(=O)/C=C/c1ccc(O)c(O)c1 [ETHYL CAFFEATE] | 7.22 | 7.62 | 13.1 | 18.4 | > 50 | 12.5 | 4.93 | 5.25 | 17.2 | 6.21 | 9.82 | 1.96 | 11.2 | 4.16 |
| COc1cc(/C=C/C(=O)OCCCCCO[N+](=O)[O-])ccc1O | 6.39 | 13.4 | 12.3 | 13 | 21.2 | 12.5 | 20.8 | 24.9 | 26.3 | > 50 | 24.5 | 13.4 | 21.8 | 8.06 |
| COc1cc(/C=C/C(=O)OC(C)C)ccc1O | > 50 | > 50 | > 50 | > 50 | > 50 | > 50 | > 50 | > 50 | > 50 | > 50 | > 50 | 31.1 | > 50 | > 50 |
| COc1cc(/C=C/C(=O)OC(C)CCOc2no[n+]([O-])c2S(=O)(=O)c2ccccc2)ccc1O (stereo not given) | 0.42 | 0.41 | 0.42 | 0.4 | 0.43 | 0.42 | 0.41 | 1.77 | 0.45 | 0.41 | 0.41 | 0.4 | 1.18 | 0.4 |
| COc1cc(/C=C/C(=O)OCc2ccc(OCc3c(-c4ccccc4)no[n+]3[O-])cc2)ccc1O | 17.2 | > 50 | 44.2 | > 50 | > 50 | > 50 | > 50 | > 50 | > 50 | > 50 | > 50 | > 50 | > 50 | 11.7 |
| COC(=O)/C=C/c1ccc(O)c(OC)c1 | > 50 | > 50 | > 50 | > 50 | > 50 | > 50 | > 50 | > 50 | > 50 | > 50 | > 50 | 5.55 | > 50 | > 50 |
| COc1cc(/C=C/C(=O)OCc2cccc(OCc3c(-c4ccccc4)no[n+]3[O-])c2)ccc1O | > 50 | > 50 | 29.4 | > 50 | > 50 | > 50 | > 50 | > 50 | > 50 | > 50 | > 50 | 5.64 | > 50 | 4.18 |
| O=C(/C=C/c1ccc(O)c(O)c1)OCCCCO[N+](=O)[O-] | 22.6 | 5.19 | 3.52 | 15.4 | 23.3 | 10 | 3.14 | 16.7 | 21.7 | > 50 | 19.9 | 2.25 | 17.5 | 4.55 |
| CC(C)CCOC(=O)/C=C/c1ccc(O)c(O)c1 | 8.76 | 8.25 | 16.5 | 31.9 | 33.8 | 15.7 | 17.9 | 27.6 | 20.2 | 8.03 | 30.6 | 9.39 | 29.1 | 13.1 |
| COC(=O)/C=C/c1ccc(O)c(O)c1 [METHYLCAFFEATE] | 7.54 | 6.25 | 14.8 | 6.09 | > 50 | 3.86 | 3.53 | 3.11 | 5.5 | 21.8 | 8.86 | 3.77 | 8.89 | 5.15 |
| COc1cc(/C=C/C(=O)OCCCCO[N+](=O)[O-])ccc1OCCCCO[N+](=O)[O-] | > 50 | > 50 | > 50 | > 50 | > 50 | > 50 | > 50 | > 50 | > 50 | > 50 | > 50 | 0.74 | > 50 | > 50 |
| COc1cc(/C=C/C(=O)OCCC(C)C)ccc1O [ISOPENTYL FERULATE] | 43.6 | 40.2 | 45 | 37.7 | 48.1 | 31.2 | 31.5 | 48.4 | 32.2 | 48.4 | 45.8 | > 50 | 30.5 | 41.5 |
| O=C(/C=C/c1ccc(O)c(O)c1)OCc1c(-c2ccccc2)no[n+]1[O-] | 2.71 | > 50 | 2.54 | 3.78 | 14.2 | 6.12 | > 50 | 9.17 | 7.68 | 13.3 | 12.5 | 1.23 | 12.9 | 0.7 |
| COc1cc(/C=C/C(=O)OCCCO[N+](=O)[O-])ccc1O | 13.2 | 20.5 | 29 | 28.5 | 44 | 19.4 | 28.3 | 39.4 | > 50 | 29.5 | 42.6 | 6.7 | 18.4 | 17.2 |
| COc1cc(/C=C/C(=O)OCCOCCOc2no[n+]([O-])c2S(=O)(=O)c2ccccc2)ccc1O | 0.41 | 0.44 | 0.43 | 1.07 | 0.42 | 0.48 | 0.49 | 2.88 | 0.45 | 0.42 | 0.41 | 0.43 | 1.12 | 0.41 |
